Assay results from ChEMBL document CHEMBL4152200, “Targeting the entrance channel of NNIBP: Discovery of diarylnicotinamide 1,4-disubstituted 1,2,3-triazoles as novel HIV-1 NNRTIs with high potency against wild-type and E138K mutant virus” (Eur J Med Chem, 2018).

Test system: Human immunodeficiency virus 1
Assay: Antiviral activity against wild-type HIV-1 3B infected in human MT4 cells assessed as inhibition of viral replication after 5 days by MTT assay
Assay type: functional, organism-based
Conditions: Human immunodeficiency virus 1, 3B, MT4, 120 h

Cc1cc(C)c(Oc2cc(Nc3ccc(C#N)cc3)ncc2C(=O)NCc2cn(Cc3ccccc3C#N)nn2)c(C)c1 was tested. Which EC50 did it give?
The EC50 was 39 nM.

Cc1cc(C)c(Oc2cc(Nc3ccc(C#N)cc3)ncc2C(=O)NCc2cn(Cc3cccc(C#N)c3)nn2)c(C)c1 was tested. Which EC50 did it give?
Its EC50 is 25 nM.

Cc1cc(C)c(Oc2cc(Nc3ccc(C#N)cc3)ncc2C(=O)NCc2cn(Cc3ccccc3C)nn2)c(C)c1 was tested. Which EC50 did it give?
The EC50 was 77 nM.

Cc1cc(C)c(Oc2cc(Nc3ccc(C#N)cc3)ncc2C(=O)NCc2cn(Cc3ccc([N+](=O)[O-])cc3)nn2)c(C)c1 was tested. Which EC50 did it give?
Its EC50 is 40 nM.

Cc1cc(C)c(Oc2cc(Nc3ccc(C#N)cc3)ncc2C(=O)NCc2cn(Cc3ccccc3[N+](=O)[O-])nn2)c(C)c1 was tested. Which EC50 did it give?
The EC50 was 57 nM.

With Cc1cc(C)c(Oc2cc(Nc3ccc(C#N)cc3)ncc2C(=O)NCc2cn(Cc3ccccc3F)nn2)c(C)c1 as the molecule, how does the EC50 read?
The EC50 was 95 nM.

Cc1cc(C)c(Oc2cc(Nc3ccc(C#N)cc3)ncc2C(=O)NCc2cn(Cc3ccccc3Cl)nn2)c(C)c1 was tested. Which EC50 did it give?
The EC50 was 104 nM.

Cc1cc(C)c(Oc2cc(Nc3ccc(C#N)cc3)ncc2C(=O)NCc2cn(Cc3cccc(F)c3)nn2)c(C)c1 was tested. Which EC50 did it give?
The EC50 was 79 nM.

For Cc1cc(C)c(Oc2cc(Nc3ccc(C#N)cc3)ncc2C(=O)NCc2cn(Cc3cccc([N+](=O)[O-])c3)nn2)c(C)c1, which EC50 is on record?
Its EC50 is 37 nM.

For Cc1cc(C)c(Oc2cc(Nc3ccc(C#N)cc3)ncc2C(=O)NCc2cn(Cc3ccc(Cl)cc3)nn2)c(C)c1, which EC50 is on record?
Its EC50 is 194 nM.

Which EC50 does the source give for Cc1cc(C)c(Oc2cc(Nc3ccc(C#N)cc3)ncc2C(=O)NCc2cn(Cc3ccc(F)cc3)nn2)c(C)c1 here?
Its EC50 is 74 nM.

Test system: Human immunodeficiency virus 1
Assay: Antiviral activity against HIV1 harboring reverse transcriptase Y188L mutant infected in human MT4 cells assessed as inhibition of viral replication after 5 days by MTT assay
Assay type: functional, organism-based
Conditions: Human immunodeficiency virus 1, MT4, 120 h
In short: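 MT-4 cells in exponential growth, resuspended into wells holding HIV-1 stock (IIIB, RES056 K103N/Y181C, F227L/V106A, L100I, K103N, E138K, Y181C or Y188L) at 100–300 CCID₅₀, or into mock-infected wells. Viability read by MTT reduction to formazan, measured spectrophotometrically 5 days post-infection. EC₅₀ is the concentration giving 50% protection against virus-induced cytotoxicity.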

Cc1cc(C#N)cc(C)c1Oc1nc(Nc2ccc(C#N)cc2)nc(N)c1Br [ETRAVIRINE] was tested. Which EC50 did it give?
Its EC50 is 11 nM.

Test system: Human immunodeficiency virus 1
Assay: Antiviral activity against HIV-1 RES056 harboring reverse transcriptase K103N/Y181C double mutant infected in human MT4 cells assessed as inhibition of viral replication after 5 days by MTT assay
Assay type: functional, organism-based
Conditions: Human immunodeficiency virus 1, RES056, MT4, 120 h

How did the EC50 turn out when Cc1cc(C)c(Oc2cc(Nc3ccc(C#N)cc3)ncc2C(=O)NCc2cn(Cc3ccccc3C#N)nn2)c(C)c1 was run?
Its EC50 is over 220000 nM.

With Cc1cc(C)c(Oc2cc(Nc3ccc(C#N)cc3)ncc2C(=O)NCc2cn(Cc3cccc(C#N)c3)nn2)c(C)c1 as the molecule, how does the EC50 read?
The EC50 was over 130000 nM.

Cc1cc(C)c(Oc2cc(Nc3ccc(C#N)cc3)ncc2C(=O)NCc2cn(Cc3ccccc3C)nn2)c(C)c1 was tested. Which EC50 did it give?
Its EC50 is over 164000 nM.

How did the EC50 turn out when Cc1cc(C)c(Oc2cc(Nc3ccc(C#N)cc3)ncc2C(=O)NCc2cn(Cc3ccc([N+](=O)[O-])cc3)nn2)c(C)c1 was run?
The EC50 was over 140000 nM.

Which EC50 does the source give for Cc1cc(C)c(Oc2cc(Nc3ccc(C#N)cc3)ncc2C(=O)NCc2cn(Cc3ccccc3[N+](=O)[O-])nn2)c(C)c1 here?
Its EC50 is over 212000 nM.

How did the EC50 turn out when Cc1cc(C)c(Oc2cc(Nc3ccc(C#N)cc3)ncc2C(=O)NCc2cn(Cc3ccccc3F)nn2)c(C)c1 was run?
The EC50 was over 222000 nM.

Cc1cc(C)c(Oc2cc(Nc3ccc(C#N)cc3)ncc2C(=O)NCc2cn(Cc3ccccc3Cl)nn2)c(C)c1 was tested. Which EC50 did it give?
Its EC50 is over 188000 nM.

With Cc1cc(C)c(Oc2cc(Nc3ccc(C#N)cc3)ncc2C(=O)NCc2cn(Cc3cccc(F)c3)nn2)c(C)c1 as the molecule, how does the EC50 read?
The EC50 was over 205000 nM.

For Cc1cc(C)c(Oc2cc(Nc3ccc(C#N)cc3)ncc2C(=O)NCc2cn(Cc3cccc([N+](=O)[O-])c3)nn2)c(C)c1, which EC50 is on record?
The EC50 was over 156000 nM.

Which EC50 does the source give for Cc1cc(C)c(Oc2cc(Nc3ccc(C#N)cc3)ncc2C(=O)NCc2cn(Cc3ccc(Cl)cc3)nn2)c(C)c1 here?
Its EC50 is over 120000 nM.

Cc1cc(C)c(Oc2cc(Nc3ccc(C#N)cc3)ncc2C(=O)NCc2cn(Cc3ccc(F)cc3)nn2)c(C)c1 was tested. Which EC50 did it give?
The EC50 was over 153000 nM.

Test system: Human immunodeficiency virus 1
Assay: Antiviral activity against HIV1 harboring reverse transcriptase F227L/V106A double mutant infected in human MT4 cells assessed as inhibition of viral replication after 5 days by MTT assay
Assay type: functional, organism-based
Conditions: Human immunodeficiency virus 1, MT4, 120 h

How did the EC50 turn out when Cc1cc(C#N)cc(C)c1Oc1nc(Nc2ccc(C#N)cc2)nc(N)c1Br [ETRAVIRINE] was run?
Its EC50 is 5 nM.

Test system: MT4
Assay: Cytotoxicity against human MT4 cells assessed as decrease in cell viability after 5 days by MTT assay
Assay type: cell-based
Conditions: mt4, 120 h
In short: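 Mock-infected MT-4 cells, exponentially growing, seeded with compound in culture medium without virus; run in parallel with the antiviral assay. Viability read spectrophotometrically by MTT reduction five days later.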

Cc1cc(C)c(Oc2cc(Nc3ccc(C#N)cc3)ncc2C(=O)NCc2cn(Cc3ccccc3C#N)nn2)c(C)c1 was tested. Which CC50 did it give?
Its CC50 is over 220000 nM.

With Cc1cc(C)c(Oc2cc(Nc3ccc(C#N)cc3)ncc2C(=O)NCc2cn(Cc3cccc(C#N)c3)nn2)c(C)c1 as the molecule, how does the CC50 read?
Its CC50 is at least 130000 nM.

With Cc1cc(C)c(Oc2cc(Nc3ccc(C#N)cc3)ncc2C(=O)NCc2cn(Cc3ccccc3C)nn2)c(C)c1 as the molecule, how does the CC50 read?
Its CC50 is at least 164000 nM.

With Cc1cc(C)c(Oc2cc(Nc3ccc(C#N)cc3)ncc2C(=O)NCc2cn(Cc3ccc([N+](=O)[O-])cc3)nn2)c(C)c1 as the molecule, how does the CC50 read?
The CC50 was at least 140000 nM.

How did the CC50 turn out when Cc1cc(C)c(Oc2cc(Nc3ccc(C#N)cc3)ncc2C(=O)NCc2cn(Cc3ccccc3[N+](=O)[O-])nn2)c(C)c1 was run?
The CC50 was over 212000 nM.

Cc1cc(C)c(Oc2cc(Nc3ccc(C#N)cc3)ncc2C(=O)NCc2cn(Cc3ccccc3F)nn2)c(C)c1 was tested. Which CC50 did it give?
Its CC50 is over 222000 nM.

For Cc1cc(C)c(Oc2cc(Nc3ccc(C#N)cc3)ncc2C(=O)NCc2cn(Cc3ccccc3Cl)nn2)c(C)c1, which CC50 is on record?
Its CC50 is at least 188000 nM.

How did the CC50 turn out when Cc1cc(C)c(Oc2cc(Nc3ccc(C#N)cc3)ncc2C(=O)NCc2cn(Cc3cccc(F)c3)nn2)c(C)c1 was run?
Its CC50 is at least 205000 nM.

Which CC50 does the source give for Cc1cc(C)c(Oc2cc(Nc3ccc(C#N)cc3)ncc2C(=O)NCc2cn(Cc3cccc([N+](=O)[O-])c3)nn2)c(C)c1 here?
The CC50 was at least 156000 nM.

How did the CC50 turn out when Cc1cc(C)c(Oc2cc(Nc3ccc(C#N)cc3)ncc2C(=O)NCc2cn(Cc3ccc(Cl)cc3)nn2)c(C)c1 was run?
The CC50 was at least 120000 nM.

Which CC50 does the source give for Cc1cc(C)c(Oc2cc(Nc3ccc(C#N)cc3)ncc2C(=O)NCc2cn(Cc3ccc(F)cc3)nn2)c(C)c1 here?
The CC50 was at least 153000 nM.
